Key:
[1] = target: Sphingosine kinase 1 (Homo sapiens) (UniProt Q9NYA1); assay: Rate of phosphorylation of labeled sphingosine derivative by human SPHK-1 expressed in HEK293 cells relative to rate of D-sphingosine; format: functional, cell-based
Procedure, shortened: (§1)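 Enzyme source was the cytoplasmic fraction of HEK-293 cells overexpressing human SPHK-1 or -2. Incubation was at 30 °C for time points up to 2 h. Lipids were extracted, separated by TLC and quantified by phosphorimaging, and rates were expressed relative to sphingosine.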

[2] = target: T1, Sphingosine kinase 2 (Homo sapiens) (UniProt Q9NRA0); assay: Rate of phosphorylation of labeled sphingosine derivative by human SPHK-2 expressed in HEK293 cells relative to rate of D-sphingosine; format: functional, cell-based; procedure, shortened: as §1
T1 sequence (whole entry): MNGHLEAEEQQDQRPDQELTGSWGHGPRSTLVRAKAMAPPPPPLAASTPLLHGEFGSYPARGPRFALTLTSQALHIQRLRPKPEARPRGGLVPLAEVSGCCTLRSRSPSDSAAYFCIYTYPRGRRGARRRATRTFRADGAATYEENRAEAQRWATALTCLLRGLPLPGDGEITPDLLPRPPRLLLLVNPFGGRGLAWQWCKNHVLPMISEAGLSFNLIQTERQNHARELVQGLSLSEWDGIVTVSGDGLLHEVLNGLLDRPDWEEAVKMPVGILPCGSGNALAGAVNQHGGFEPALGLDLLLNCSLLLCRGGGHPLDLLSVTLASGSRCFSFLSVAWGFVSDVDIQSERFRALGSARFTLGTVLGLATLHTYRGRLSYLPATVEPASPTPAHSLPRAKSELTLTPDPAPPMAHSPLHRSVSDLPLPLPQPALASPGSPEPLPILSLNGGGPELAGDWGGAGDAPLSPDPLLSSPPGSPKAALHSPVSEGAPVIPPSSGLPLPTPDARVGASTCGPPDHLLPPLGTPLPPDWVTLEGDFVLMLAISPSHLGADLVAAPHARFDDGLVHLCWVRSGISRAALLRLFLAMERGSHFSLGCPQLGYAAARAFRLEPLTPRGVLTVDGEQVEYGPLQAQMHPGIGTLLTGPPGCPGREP

Sphingosine kinase 1 (Homo sapiens), sequence (Q9NYA1 whole entry): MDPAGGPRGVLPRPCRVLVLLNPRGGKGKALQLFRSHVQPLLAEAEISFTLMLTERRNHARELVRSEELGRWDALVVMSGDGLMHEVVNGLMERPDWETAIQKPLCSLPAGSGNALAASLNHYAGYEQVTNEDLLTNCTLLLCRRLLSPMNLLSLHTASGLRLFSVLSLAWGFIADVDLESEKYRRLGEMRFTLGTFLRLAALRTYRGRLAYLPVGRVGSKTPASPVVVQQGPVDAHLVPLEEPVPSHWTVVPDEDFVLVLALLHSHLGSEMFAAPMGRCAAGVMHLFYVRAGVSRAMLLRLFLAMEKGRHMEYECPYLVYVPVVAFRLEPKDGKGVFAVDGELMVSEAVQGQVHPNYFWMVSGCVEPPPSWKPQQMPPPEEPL

Structure (SMILES) | Rate [1] | Rate [2]
NC(CO)[C@H](O)/C=C/CCCCCCCCCCNS(=O)(=O)c1ccc2ccc3cccc4ccc1c2c34 (some centres undefined) | 0.051 | 0.83
N[C@@H](CO)[C@H](O)/C=C/CCCOC(=O)CCCCCc1ccc2ccc3cccc4ccc1c2c34 | 0.078 | 0.83
CN(C)c1ccc(S(=O)(=O)NCCCCCCCCCC/C=C/C(O)C(N)CO)c2ccccc12 (single isomer, unassigned) | 0.063 | 0.026
N[C@@H](CO)[C@H](O)/C=C/CCCOC(=O)CCCc1ccc2ccc3cccc4ccc1c2c34 | 0.048 | 0.14
N[C@@H](CO)[C@H](O)/C=C/CCCCCCCCCCOC(=O)c1ccc2ccc3cccc4ccc1c2c34 | 0.83 | 1.25
N[C@@H](CO)[C@H](O)/C=C/CCCOC(=O)CCCCCCCCCc1ccc2ccc3cccc4ccc1c2c34 | 0.024 | 0.065
NC(CO)[C@H](O)/C=C/CCCCCCCCCCNc1ccc([N+](=O)[O-])c2nonc12 (single isomer, unassigned) | 0.5 | 0.48

— ChEMBL document CHEMBL1147636, “Fluorescence-labeled sphingosines as substrates of sphingosine kinases 1 and 2” (Bioorg Med Chem Lett, 2004)
